Reference: ChEMBL document CHEMBL1777707, “Structure-based design, synthesis, and nonalcoholic steatohepatitis (NASH)-preventive effect of phenylpropanoic acid peroxisome proliferator-activated receptor (PPAR) α-selective agonists” (Bioorg Med Chem, 2011)
Active and inactive are the calls of the source. The calls are words filed in the database; no cut-off is given here.

Assays:
[1] = molecular target: T1, Peroxisome proliferator-activated receptor alpha (Homo sapiens, UniProt Q07869); assay: Agonist activity at Gal4-fussed PPARalpha expressed in human HEK293 cells by reporter gene assay; format: functional, cell-based
T1 sequence (Q07869 whole entry): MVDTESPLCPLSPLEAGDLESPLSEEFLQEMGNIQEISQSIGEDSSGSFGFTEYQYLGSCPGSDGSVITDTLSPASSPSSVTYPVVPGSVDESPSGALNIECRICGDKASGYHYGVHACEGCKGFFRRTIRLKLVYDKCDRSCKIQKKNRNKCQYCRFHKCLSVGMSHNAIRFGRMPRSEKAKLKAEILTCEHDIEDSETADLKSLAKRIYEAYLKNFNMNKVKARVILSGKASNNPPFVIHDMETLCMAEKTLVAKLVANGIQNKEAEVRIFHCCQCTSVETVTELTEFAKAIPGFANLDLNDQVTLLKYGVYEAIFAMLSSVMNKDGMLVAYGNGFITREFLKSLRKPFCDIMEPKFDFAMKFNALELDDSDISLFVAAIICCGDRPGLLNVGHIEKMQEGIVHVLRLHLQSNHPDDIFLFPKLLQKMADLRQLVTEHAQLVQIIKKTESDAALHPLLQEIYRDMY
Outline: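 Transient transfection of HEK-293 cells with PPAR-GAL4 chimeric receptor plus reporter. EC50 is the molar concentration giving 50% of maximal reporter activity; racemates tested as such.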

[2] = molecular target: T2, Peroxisome proliferator-activated receptor delta (Homo sapiens, UniProt Q03181); assay: Agonist activity at Gal4-fussed PPARdelta expressed in human HEK293 cells by reporter gene assay; format: functional, cell-based
T2 sequence (Q03181 whole entry): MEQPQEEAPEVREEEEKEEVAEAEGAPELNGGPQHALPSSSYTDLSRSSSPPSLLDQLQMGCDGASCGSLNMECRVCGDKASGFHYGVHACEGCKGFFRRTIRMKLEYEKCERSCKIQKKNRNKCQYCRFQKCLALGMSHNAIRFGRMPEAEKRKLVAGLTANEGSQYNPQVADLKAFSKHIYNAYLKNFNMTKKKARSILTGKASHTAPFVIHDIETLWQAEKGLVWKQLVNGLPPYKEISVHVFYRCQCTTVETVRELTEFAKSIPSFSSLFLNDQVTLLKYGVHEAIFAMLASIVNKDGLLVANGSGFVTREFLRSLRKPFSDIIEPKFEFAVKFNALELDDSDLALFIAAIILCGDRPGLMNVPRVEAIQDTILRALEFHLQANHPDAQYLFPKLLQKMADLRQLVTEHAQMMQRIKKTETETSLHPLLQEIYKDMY

[3] = molecular target: T3, Peroxisome proliferator-activated receptor gamma (Homo sapiens, UniProt P37231); assay: Agonist activity at Gal4-fussed PPARgamma expressed in human HEK293 cells by reporter gene assay; format: functional, cell-based
T3 sequence (P37231 whole entry): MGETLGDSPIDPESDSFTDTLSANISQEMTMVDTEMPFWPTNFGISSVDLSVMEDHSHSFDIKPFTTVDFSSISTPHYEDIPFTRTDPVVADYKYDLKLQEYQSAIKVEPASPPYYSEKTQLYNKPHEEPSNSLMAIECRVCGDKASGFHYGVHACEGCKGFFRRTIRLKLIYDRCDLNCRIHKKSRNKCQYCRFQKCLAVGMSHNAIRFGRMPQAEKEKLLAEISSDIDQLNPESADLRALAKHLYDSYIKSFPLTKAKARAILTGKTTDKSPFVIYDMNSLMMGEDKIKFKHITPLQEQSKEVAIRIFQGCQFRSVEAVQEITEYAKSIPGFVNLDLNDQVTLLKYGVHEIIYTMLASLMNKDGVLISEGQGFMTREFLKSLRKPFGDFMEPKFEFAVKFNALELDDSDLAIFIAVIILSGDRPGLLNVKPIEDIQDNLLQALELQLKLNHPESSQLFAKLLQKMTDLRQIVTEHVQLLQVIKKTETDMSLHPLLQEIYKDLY

[4] = Selectivity ratio EC50 for Gal4-fussed PPARdelta to EC50 for Gal4-fussed PPARalpha
Rattus norvegicus [5] = assay: Protection against nonalcoholic steatohepatitis progression in 4 weeks choline deficient high-fat diet fed methemoglobinemic Wistar rat assessed as prevention of liver atrophy formation at 1 mg/kg/day, ip administered for 6 weeks by hematoxylin and eosin staining in presence of 40 mg/kg/day, ip of sodium nitrite; format: functional, organism-based
Outline: (§1)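 Rats fed CDHF diet from 6 weeks of age for 4 weeks, then kept on CDHF over a 6-week period with daily ip NaNO2 40 mg/kg to cause methemoglobinemia; treated group also got compound 1 mg/kg/day. Controls were normal chow, CDHF alone and NASH. Housed singly, 12-h light-dark cycle, food and water ad libitum. Endpoints taken at study end.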

Rattus norvegicus [6] = assay: Protection against nonalcoholic steatohepatitis progression in 4 weeks choline deficient high-fat diet fed methemoglobinemic Wistar rat assessed as prevention of nodule formation in liver at 1 mg/kg/day, ip administered for 6 weeks by hematoxylin and eosin staining in presence of 40 mg/kg/day, ip of sodium nitrite; format: functional, organism-based; outline: as §1
Rattus norvegicus [7] = assay: Protection against nonalcoholic steatohepatitis progression in 4 weeks choline deficient high-fat diet fed methemoglobinemic Wistar rat assessed as effect on features of fatty liver at 1 mg/kg/day, ip administered for 6 weeks by hematoxylin and eosin staining in presence of 40 mg/kg/day, ip of sodium nitrite; format: functional, organism-based; outline: as §1
Rattus norvegicus [8] = assay: Protection against nonalcoholic steatohepatitis progression in 4 weeks choline deficient high-fat diet fed methemoglobinemic Wistar rat assessed as prevention of liver fibrosis at 1 mg/kg/day, ip administered for 6 weeks by Masson Trichrome staining in presence of 40 mg/kg/day, ip of sodium nitrite; format: functional, organism-based; outline: as §1
Rattus norvegicus [9] = assay: Protection against nonalcoholic steatohepatitis progression in 4 weeks choline deficient high-fat diet fed methemoglobinemic Wistar rat assessed as prevention of liver necrosis at 1 mg/kg/day, ip administered for 6 weeks by Masson Trichrome staining in presence of 40 mg/kg/day, ip of sodium nitrite; format: functional, organism-based; outline: as §1
Rattus norvegicus [10] = assay: Protection against nonalcoholic steatohepatitis progression in 4 weeks choline deficient high-fat diet fed methemoglobinemic Wistar rat assessed as increase of aspartate amino transferase level at 1 mg/kg/day, ip administered for 6 weeks in presence of 40 mg/kg/day, ip of sodium nitrite; format: functional, organism-based; outline: as §1
Rattus norvegicus [11] = assay: Protection against nonalcoholic steatohepatitis progression in 4 weeks choline deficient high-fat diet fed methemoglobinemic Wistar rat assessed as increase of alanine transaminase level at 1 mg/kg/day, ip administered for 6 weeks in presence of 40 mg/kg/day, ip of sodium nitrite; format: functional, organism-based; outline: as §1
Rattus norvegicus [12] = assay: Protection against nonalcoholic steatohepatitis progression in 4 weeks choline deficient high-fat diet fed methemoglobinemic Wistar rat assessed as increase of alkaline phosphatase level at 1 mg/kg/day, ip administered for 6 weeks in presence of 40 mg/kg/day, ip of sodium nitrite; format: functional, organism-based; outline: as §1
Rattus norvegicus [13] = assay: Protection against nonalcoholic steatohepatitis progression in 4 weeks choline deficient high-fat diet fed methemoglobinemic Wistar rat assessed as increase of liver function at 1 mg/kg/day, ip administered for 6 weeks in presence of 40 mg/kg/day, ip of sodium nitrite; format: functional, organism-based; outline: as §1

SMILES | EC50 [1] [nM] | EC50 [2] [nM] | EC50 [3] [nM] | also measured
CC[C@@H](Cc1ccc(OC)c(CNC(=O)c2ccc(Oc3ccc(Br)cc3)cc2)c1)C(=O)O | 29 | 800 | 990 | –
CCC(Cc1ccc(OC)c(CNC(=O)c2ccc(OC(F)(F)F)cc2)c1)C(=O)O (racemic) | 12 | 110 | 4400 | –
CCC(Cc1ccc(OC)c(CNC(=O)c2ccccc2Oc2ccccc2)c1)C(=O)O (racemic) | 3600 | > 10000 | > 10000 | –
CCC(Cc1ccc(OC)c(CNC(=O)c2ccccc2-c2ccccc2)c1)C(=O)O (racemic) | 3600 | > 10000 | > 10000 | –
CCC(Cc1ccc(OC)c(CNC(=O)c2ccc(OCCc3ccccc3)cc2)c1)C(=O)O (racemic) | 60 | 1400 | 780 | –
CCC(Cc1ccc(OC)c(CNC(=O)c2ccccc2)c1)C(=O)O (racemic) | – | – | > 10000 | –
CCC(Cc1ccc(OC)c(CNC(=O)c2ccc(-c3ccccc3)cc2)c1)C(=O)O (racemic) | 7.6 | – | 340 | –

The remaining compounds from weak to strong by EC50 [3], led by results:

EC50 [1] [nM] | EC50 [2] [nM] | EC50 [3] [nM] | SMILES | also measured
– | 360 | 9600 | CCC(Cc1ccc(OC)c(CNC(=O)c2ccc(C)cc2)c1)C(=O)O (racemic) | –
41 | 4800 | 4600 | CCC(Cc1ccc(OC)c(CNC(=O)c2cccc(Oc3ccccc3)c2)c1)C(=O)O (racemic) | –
5 | 300 | 920 | CC[C@@H](Cc1ccc(OC)c(CNC(=O)c2ccc(Oc3ccc(F)cc3)cc2)c1)C(=O)O | Ratio EC50 [4]: 25; Activity (Rattus norvegicus [5]): Active; Activity (Rattus norvegicus [6]): Active; Activity (Rattus norvegicus [7]): inactive; Activity (Rattus norvegicus [8]): Active; Activity (Rattus norvegicus [9]): Active; Activity (Rattus norvegicus [10]): Active; Activity (Rattus norvegicus [11]): Active; Activity (Rattus norvegicus [12]): Active; Activity (Rattus norvegicus [13]): Active
15 | 580 | 830 | CC[C@@H](Cc1ccc(OC)c(CNC(=O)c2ccc(Oc3ccc(Cl)cc3)cc2)c1)C(=O)O | –
8.8 | 120 | 820 | CCC(Cc1ccc(OC)c(CNC(=O)c2ccc(Oc3ccccc3)cc2)c1)C(=O)O (racemic) | –
74 | 4100 | 710 | CCC(Cc1ccc(OC)c(CNC(=O)c2cccc(-c3ccccc3)c2)c1)C(=O)O (racemic) | –
52 | 1400 | 460 | CCC(Cc1ccc(OC)c(CNC(=O)c2ccc(OCc3ccccc3)cc2)c1)C(=O)O (racemic) | –
